The text below walks through data of ChEMBL document CHEMBL1124949, “4-(1,2,5,6-Tetrahydro-1-alkyl-3-pyridinyl)-2-thiazolamines: a novel class of compounds with central dopamine agonist properties” (J Med Chem, 1990).

The term IC50 denotes the midpoint of a concentration-inhibition curve. Low values mean greater potency, high ones weaker potency. As a reminder, the inhibition in vivo is the share of the control response that was lost under treatment. A low value points to a weak effect. As usually defined, the ED50 is the dose that gives a 50% effect, or the effect in half of the subjects. For orientation: inhibition means the change of the read-out against control, counted positive when it falls. Lower therefore signals a response near the control.

For assay [1], the target named is T1, D(2) dopamine receptor (Rattus norvegicus, UniProt P61169). The experiment in a line: Inhibition of [3H]haloperidol binding for Dopamine receptor D2 in rat striatal membranes. The class given is cell membranes, Membrane.
T1 sequence (P61169 whole entry): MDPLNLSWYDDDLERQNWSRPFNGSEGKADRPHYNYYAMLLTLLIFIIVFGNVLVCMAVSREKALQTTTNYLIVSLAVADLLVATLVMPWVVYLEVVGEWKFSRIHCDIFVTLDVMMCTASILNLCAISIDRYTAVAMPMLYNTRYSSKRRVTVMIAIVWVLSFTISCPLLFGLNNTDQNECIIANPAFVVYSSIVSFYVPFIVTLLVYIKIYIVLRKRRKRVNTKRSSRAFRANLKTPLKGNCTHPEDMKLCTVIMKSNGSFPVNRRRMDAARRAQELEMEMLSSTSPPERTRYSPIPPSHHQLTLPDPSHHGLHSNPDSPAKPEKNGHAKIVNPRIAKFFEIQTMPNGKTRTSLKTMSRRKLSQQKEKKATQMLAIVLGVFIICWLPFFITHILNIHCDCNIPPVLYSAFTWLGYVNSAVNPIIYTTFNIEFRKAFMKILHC
The test system of assay [2] is Rattus norvegicus. The experiment in a line: Decrease of DOPA formation effected by 30 mg/kg administered intraperitoneally in the striatum of GBL-treated rats. The format is functional. Conditions: ip, route intraperitoneal. In outline:
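Male Long-Evans rats dosed ip 1 h before sacrifice. GBL 750 mg/kg ip given 30 min and NSD 1015 100 mg/kg ip given 25 min before sacrifice. Striatal DOPA measured by HPLC with electrochemical detection. Decrease in DOPA formation at 30 mg/kg ip, n = 4 or 5.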

The test system of assay [3] is Rattus norvegicus. As to the kind of experiment: Reversal of reserpine-induced depression in rat after subcutaneous administration. The class given is functional. In outline: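 Rats were pretreated with reserpine 5 mg/kg 24 h before testing, then given drug sc. Locomotor activity was recorded for 30 min starting immediately after dosing.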
For assay [4], the target named is T1, D(2) dopamine receptor. As to the kind of experiment: Inhibition of [3H]N-propylnorapomorphine binding to Dopamine receptor D2 of rat striatal membranes. The format is cell membranes, Membrane.
The subject of assay [5] is Mus musculus. As to the kind of experiment: Inhibition of locomotor activity was determined after intraperitoneal administration in mouse. The format is functional. Conditions: ip. In outline:
(§1)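 Spontaneous exploratory locomotor activity was scored, with motor coordination (ataxia) checked in the same test. ED50 came from four to six doses, with 5–12 animals per dose.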

Assay [6] concerns Rattus norvegicus. As to the kind of experiment: Inhibition of locomotor activity was determined after oral administration in rat. The format is functional. In short, it runs like this:
as §1

Assay [7] relates to Rattus norvegicus. The experiment in a line: Inhibition of locomotor activity was determined after (sc) administration in rat (40% inhibition was determined at 3 mg/kg). The format is functional, organism-based. Also on record: dose 3 mg/kg.
Assay [8] has as its target T1, D(2) dopamine receptor. As to the kind of experiment: Inhibition of [3H]haloperidol binding for Dopamine receptor D2 in rat striatal membranes. (41% inhibition at 10 e-6 M). The class given is cell membranes, Membrane.
Assay [9] has as its system Rattus norvegicus. The experiment in a line: Percent inhibition of dopamine neuronal firing in substantia nigra of anesthetized rats after (ip) administration at 2.5 mg/kg.
Assay [10] concerns Rattus norvegicus. The experiment in a line: Decrease of DOPA formation effected by 30 mg/kg administered intraperitoneally in the striatum of GBL-treated rats. Conditions: at 30 mg/kg.
Assay [11] deals with Rattus norvegicus. The experiment in a line: Percent of rats showing stereotyped behavior at the dose at 3 mg/kg dose level. The class given is functional.
Assay [12] deals with D(1A) dopamine receptor (Rattus norvegicus, UniProt P18901). The experiment in a line: Inhibition of binding of [3H]SCH-23390 to Dopamine receptor D1 was determined. In outline:
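D1 binding was displaced from [3H]SCH23390. IC50 was fitted by nonlinear regression from four or five concentrations.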

The test system of assay [13] is Rattus norvegicus. As to the kind of experiment: Reversal of 6-hydroxydopamine induced depression in lesioned rats was determined after dosing for a period of 30 minutes. The class given is functional. Conditions: 0.5 h. In short, it runs like this: (§2)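 Rats received 6-OHDA 200 μg icv plus pargyline 50 mg/kg ip and desmethylimipramine 25 mg/kg ip at least 1 month earlier, giving about 90% brain DA depletion. Drug was given sc and locomotion recorded for 30 min from dosing. ED200 is the dose doubling activity versus unlesioned controls, estimated from three or four doses with six animals per dose.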

For assay [14], the system named is Rattus norvegicus. As to the kind of experiment: Inhibition of locomotor activity was determined after oral administration in rat(50% inhibition at 3 mg/kg). The class given is functional.
The test system of assay [15] is Rattus norvegicus. The experiment in a line: Percent inhibition of dopamine neuronal firing in substantia nigra of anesthetized rats after (ip) administration at 2.5 mg/kg. The class given is functional.
The target in assay [16] is T1, D(2) dopamine receptor. As to the kind of experiment: Inhibition of [3H]haloperidol binding for Dopamine receptor D2 in rat striatal membranes. (36%inhibition at 10 e-6 M). The class given is cell membranes, Membrane.
Assay [17] deals with Rattus norvegicus. As to the kind of experiment: Percent of animals showing stereotyped behavior in rats at the dose 0.3 mg/kg. The class given is functional.
Assay [18] concerns the target T1, D(2) dopamine receptor. The experiment in a line: Inhibition of [3H]haloperidol binding for Dopamine receptor D2 in rat striatal membranes. (15% inhibition at 10 e-6 M). The class given is cell membranes, Membrane.
Assay [19] deals with T1, D(2) dopamine receptor. As to the kind of experiment: Inhibition of [3H]haloperidol binding for Dopamine receptor D2 in rat striatal membranes. (2% inhibition at 10 e-6 M). The format is cell membranes, Membrane.
The target of assay [20] is T1, D(2) dopamine receptor. As to the kind of experiment: Inhibition of [3H]haloperidol binding for Dopamine receptor D2 in rat striatal membranes. (25% inhibition at 10 e-6 M). The format is cell membranes, Membrane.
In assay [21] the test system is Rattus norvegicus. As to the kind of experiment: Reversal of 6-hydroxydopamine induced depression in lesioned rats after dosing for a period of 30 minutes. The format is functional. Conditions: 0.5 h. In short, it runs like this: as §2
For assay [22], the system named is Rattus norvegicus. The experiment in a line: Percent of animals showing stereotyped behavior in rats at 3 mg/kg. The format is functional.
For assay [23], the system named is Rattus norvegicus. As to the kind of experiment: Inhibition of locomotor activity was determined after oral administration at a dose of 1 mg/kg in rat. The format is functional.
Where [24] appears, read: Rattus norvegicus, sc, read-out: ED50.

Each structure is given as a SMILES string. Activity calls are given as the source filed them. The calls are words filed in the database; no cut-off is given here.

Sequence of D(1A) dopamine receptor (P18901 whole entry): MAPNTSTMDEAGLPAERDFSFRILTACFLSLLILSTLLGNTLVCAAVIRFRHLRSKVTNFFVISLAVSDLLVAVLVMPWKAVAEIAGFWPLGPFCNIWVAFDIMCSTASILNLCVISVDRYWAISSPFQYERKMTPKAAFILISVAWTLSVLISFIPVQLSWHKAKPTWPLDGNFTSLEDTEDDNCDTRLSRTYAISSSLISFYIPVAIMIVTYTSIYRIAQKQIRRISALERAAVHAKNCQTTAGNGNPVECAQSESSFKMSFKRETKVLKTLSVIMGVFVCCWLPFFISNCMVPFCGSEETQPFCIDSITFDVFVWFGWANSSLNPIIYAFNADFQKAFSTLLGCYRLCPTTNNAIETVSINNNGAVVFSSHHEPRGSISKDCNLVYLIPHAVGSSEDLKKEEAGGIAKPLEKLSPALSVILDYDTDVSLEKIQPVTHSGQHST

For the compound `Br.Br.CCCCCN1CCC=C(c2csc(N)n2)C1`, the values for the IC50 in assay [1] and in assay [4] were 1850 nM and 6400 nM, respectively. In assay [2], the inhibition in vivo at 30 mg/kg came to 0%. Also, the figures for the ED50 in [3] (setting [24]), in assay [5] and in [6] were more than 30 mg/kg, 4.1 mg/kg and 15.6 mg/kg, respectively.

As for `CCCN1CCCC(c2cccc(O)c2)C1` (stereo unspecified) [listing 1 of 2 here], the ED50 entry in assay [7] is “inactive”.

With `CCCN1CCC=C(c2csc(C)n2)C1.Cl.Cl`, the IC50 in assay [8] was more than 1000 nM. This compound returned an ED50 in [5] of more than 30 mg/kg.

Turning to `Cl.Cl.Nc1nc(C2=CCCN(CCc3ccccc3)C2)cs1`, the figures for the IC50 in [1] and in [4] were 1080 nM and 911 nM, respectively. Moreover, the 50% effective dose (ED50) in [3] (setting [24]) stood at 5.8 mg/kg; in assay [6], 33.6 mg/kg.

Take `CCN1CCC=C(c2csc(N)n2)C1`: the figures for the IC50 in assay [1] and in assay [4] were 945 nM and 411 nM, respectively. The ED50 in assay [3] (setting [24]) is more than 30 mg/kg. Also, the values for the inhibition in [9] and in [10] were 96% and 92%, respectively. Also, the ED50 result in assay [6] was “inactive”.

Compound `CCCN1CCC=C(c2csc(N)n2)C1` had an Animals in assay [11] of 100%. In addition, the half-inhibitory concentration (IC50) in assay [1] is 958 nM; in assay [12] it was more than 50000 nM; in assay [4] it was 596 nM. Also, in [2], the inhibition in vivo at 30 mg/kg is 100%. Also, in assay [3] (setting [24]), the ED50 is more than 30 mg/kg. Moreover, the ED200 in assay [13] was found to be 0.4 mg/kg. For the same compound, the 50% effect level in [14] (ED50 at 3 mg/kg) was put at a dose of 3 mg/kg. Also, the inhibition in vivo at 2.5 mg/kg in assay [15] was determined as 100%.

For the compound `CCCCCCN1CCC=C(c2csc(N)n2)C1.Cl.Cl`, the IC50 in assay [16] was more than 1000 nM; in assay [4], 5330 nM. Further, the ED50 in assay [3] (setting [24]) was more than 30 mg/kg.

`CN1CCc2cccc3c2[C@H]1Cc1ccc(O)c(O)c1-3` [APOMORPHINE] came in with an Animals in [17] of 100%. For the same compound, the ED50 in assay [3] (setting [24]) stood at 0.1 mg/kg.

For the compound `CCCN1CCCC(c2csc(N)n2)C1.Cl.Cl` (stereo unspecified), in [18], the IC50 is more than 1000 nM. Also, in assay [2], the inhibition in vivo at 30 mg/kg turned out to be 55%. Moreover, it took a dose of 18.9 mg/kg to reach the 50% effect level in [6] (ED50).

As for `CCCN1CCC=C(c2cnc(N)s2)C1`, the ED50 in assay [5] turned out to be 19.1 mg/kg. The IC50 in assay [19] is more than 1000 nM.

On to `CCCCCCCN1CCC=C(c2csc(N)n2)C1.Cl.Cl`, for which the IC50 in [1] came to 2170 nM; in assay [4] it was 5130 nM. The ED50 in [3] (setting [24]) and in assay [6] was more than 30 mg/kg in each case.

For `CCCCN1CCC=C(c2csc(NC)n2)C1.Cl.Cl`, in [20], the IC50 was more than 1000 nM. The ED50 in assay [5] amounted to 4.4 mg/kg; in assay [6] it was 16.7 mg/kg.

Regarding `CCCN1CCC=C(c2csc(NC)n2)C1`, the IC50 in assay [20] is more than 1000 nM; in assay [4] it was more than 10000 nM.

For the compound `CCCN1CCCC(c2cccc(O)c2)C1` (racemic), the ED50 in assay [3] (setting [24]) came out at 30 mg/kg; in assay [6], 3 mg/kg.

As for `CCCCN1CCC=C(c2csc(N)n2)C1.Cl.Cl`, the IC50 in assay [1] was 2120 nM; in assay [4], 3980 nM. In [2], testing at 30 mg/kg gave an inhibition in vivo of 0%. Further, the median effective dose (ED50) in assay [3] (setting [24]) is more than 30 mg/kg; in assay [6], 5.4 mg/kg. The compound further registered an inhibition in vivo at 2.5 mg/kg in [15] of 0%.

As for `C=CCN1CCC=C(c2csc(N)n2)C1`, the IC50 in assay [1] is 440 nM; in [12], more than 50000 nM; in [4], 257 nM. In addition, the ED200 in assay [21] came out at 0.3 mg/kg. Moreover, the inhibition in vivo at 30 mg/kg in assay [2] was found to be 100%. Also, the ED50 came out at 8.7 mg/kg in [3] (setting [24]) and 2.8 mg/kg in assay [5]. Besides, the Animals in [22] amounted to 100%. For the same compound, the inhibition in vivo at 1 mg/kg in [23] turned out to be 30%. The same compound registered an inhibition in vivo at 2.5 mg/kg in assay [15] of 100%.

Take `CN1CCC=C(c2csc(N)n2)C1.Cl.Cl`: in assay [1], the IC50 is 1040 nM. Also, the ED50 in assay [3] (setting [24]) is more than 30 mg/kg. Further, the inhibition in [9] and in assay [10] was 100% each time. Further, in [6], the ED50 entry is “inactive”.

For the compound `CCCN1CCCC(c2cccc(O)c2)C1` (stereo unspecified) [listing 2 of 2 here], the ED50 in [3] came to 30 mg/kg.
